For orientation: IC50 means the concentration needed to halve the response being measured. Read a low IC50 as greater potency in that assay. The MIC is the lowest concentration found to suppress growth. A higher MIC goes with a need for much substance.

For ten molecules, IC50, MIC and Activity results are on record in ChEMBL document CHEMBL1141291, “Bioactive constituents of the roots of Polyalthia cerasoides” (J Nat Prod, 2007).

The subject of one experiment is Plasmodium falciparum. The experiment is described as follows: Antimalarial activity against multidrug-resistant Plasmodium falciparum K1 in [3H]hypoxanthine incorporation microculture radioisotope assay. The class given is functional, organism-based. In outline:
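P. falciparum K1 maintained in culture by the Trager and Jensen method. Growth was measured in vitro by [3H]-hypoxanthine uptake in a microculture radioisotope format (Desjardins method). IC50 is the concentration giving 50% reduction in parasite growth. Artemisinin was the standard.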

The test system of experiment [1] is Mycobacterium tuberculosis. The experiment is described as follows: Antituberculosis activity against Mycobacterium tuberculosis H37Ra by microplate alamar blue assay. The class given is functional. A general note: Alamar Blue is a resazurin reagent that responds to reducing activity.
The next experiment concerns KB. The experiment is described as follows: Cytotoxicity against human KB cells. The class given is functional, cell-based. The essentials:
(§1)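 Tested on human epidermoid carcinoma (KB), breast cancer (BC1) and small cell lung cancer (NCI-H187) cell lines. Growth was read by a colorimetric method following Skehan and co-workers. Ellipticine was run as the reference substance.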

A short description of experiment [2]: Cytotoxicity against human BC1 cells. Format: functional, cell-based. In outline: as §1
A further experiment deals with NCI-H187. Description: Cytotoxicity against human NCI-H187 cells. The class given is functional, cell-based. The essentials:
as §1

≈ marks a conversion by molar mass, not a printed value. Calls of active or inactive are those of the source. The rule behind the calls is not given here.

Regarding `CCCCC#CC#CC#CCCCCCCCC(=O)O`, the IC50 with Plasmodium falciparum is 5 µg/mL (≈ 18.4 µM); in the experiment on KB, above 5 µg/mL; in experiment [2] it was 13 µg/mL (≈ 47.7 µM); in the experiment on NCI-H187, above 5 µg/mL. This molecule also had an MIC in experiment [1] of 6.25 µg/mL (≈ 22.9 µM).

Regarding `C=C1CC[C@@H]2O[C@]2(C)CC[C@@H]2[C@@H]1CC2(C)C`, the IC50 in the experiment with Plasmodium falciparum is 2.8 µg/mL (≈ 12.7 µM); in the experiment on KB it was above 5 µg/mL; in experiment [2], above 5 µg/mL; with NCI-H187, 19.5 µg/mL (≈ 88.5 µM). Besides, the outcome in experiment [1] was inactive.

Consider `C/C1=C\CC/C(C)=C/CC(C)(C)/C=C/C1` [ALPHA-HUMULONE], for which, in the experiment on Plasmodium falciparum, the result was inactive. This molecule also returned an MIC in experiment [1] of 6.25 µg/mL (≈ 30.6 µM). The IC50 (in the experiment with KB; in experiment [2]; with NCI-H187) was above 5 µg/mL each time.

With `C[C@@H]1CC[C@H]2[C@@H](C)C(=O)O[C@@H]3O[C@@]4(C)CC[C@@H]1[C@]32OO4` [ARTEMISININ], the IC50 in the experiment on Plasmodium falciparum is 0.001 µg/mL (≈ 0.00354 µM).

`COc1ccc2c(c1)c(-c1c3c4c(cc5c(c4c4ccc(OC)cc14)OCO5)CCN3)c1c3c(cc4c(c32)OCO4)CCN1` [BIDEBILINE E] had an IC50 with Plasmodium falciparum of 4.2 µg/mL (≈ 7.18 µM). This molecule also returned an MIC in experiment [1] of 6.25 µg/mL (≈ 10.7 µM).

On to `COc1cc2c(cc1O)[C@H](Cc1ccc(OC)c(OC)c1)N(C)CC2` [CODAMINE], for which the half-maximal inhibitory concentration (IC50) in the experiment on Plasmodium falciparum was 4.2 µg/mL (≈ 12.2 µM); with KB, above 5 µg/mL; in experiment [2], above 5 µg/mL; with NCI-H187, above 5 µg/mL. Besides, in experiment [1], the result was inactive.

Regarding `Cc1c2ccncc2c(C)c2c1[nH]c1ccccc12` [ELLIPTECINE], the IC50 with KB came to 0.36 µg/mL (≈ 1.46 µM); in experiment [2] it was 0.26 µg/mL (≈ 1.06 µM); with NCI-H187 it was 0.32 µg/mL (≈ 1.3 µM).

As for `NNC(=O)c1ccncc1` [ISONIAZID], the MIC in experiment [1] was 0.05 µg/mL (≈ 0.365 µM).

In experiment [1], `NC[C@H]1O[C@H](O[C@H]2[C@H](O)[C@@H](O[C@H]3O[C@H](CO)[C@@H](O)[C@H](N)[C@H]3O)[C@H](N)C[C@@H]2N)[C@H](O)[C@@H](O)[C@@H]1O.O=S(=O)(O)O` [KANAMYCIN SULFATE] showed an MIC of 2.5 µg/mL.

In the case of `COc1ccc(C[C@H]2c3cc(OC)c(OC)cc3CCN2C)cc1O` [LAUDANIDINE], the IC50 in the experiment with Plasmodium falciparum is 7 µg/mL (≈ 20.4 µM); with KB, above 5 µg/mL; in experiment [2] it was above 5 µg/mL; with NCI-H187, above 5 µg/mL. The result in experiment [1] was inactive.
